Data set [1] addresses T1, Toll-like receptor 4 (Homo sapiens, UniProt O00206). The data set is described as follows: Antagonist activity at human TLR4 expressed in HEK blue cells coexpressing MD-2/CD14 assessed as inhibition of LPS-induced NF-kappaB activation-mediated SEAP production after 24 hrs. The data set is classed as cell-based. In short, it runs like this: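 HEK293 cells stably carrying human TLR4, MD-2, CD14 and an NF-κB-inducible SEAP reporter were seeded at 4×10^4/well, grown 24 h, then switched to unsupplemented DMEM. Cells were treated with 20 ng/mL LPS plus compound (1.56–100 µM; from 10 mM DMSO stocks) for 24 h. Supernatant SEAP was read with QUANTI-Blue at OD620 after 15–30 min at 37°C. Two independent experiments in triplicate.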

Data set [2] has as its system HCN2 channel. The data set is described as follows: Inhibition of HCN2 (unknown origin) expressed in COS7 cells assessed as amplitude of inward current (I/I0 ratio) at 10 uM at -40 mV holding potential by pach clamp electrophysiology assay. Particulars: Homo sapiens; call rule not given here.
Data set [3] deals with HCN4 channel. The data set can be described thus: Inhibition of HCN4 (unknown origin) expressed in COS7 cells assessed as amplitude of inward current (I/I0 ratio) at 10 uM at -40 mV holding potential by pach clamp electrophysiology assay. As to conditions: Homo sapiens.
For data set [4], the target named is T2, Toll-like receptor 4 (Mus musculus) (UniProt Q9QUK6).
T2 sequence (whole entry): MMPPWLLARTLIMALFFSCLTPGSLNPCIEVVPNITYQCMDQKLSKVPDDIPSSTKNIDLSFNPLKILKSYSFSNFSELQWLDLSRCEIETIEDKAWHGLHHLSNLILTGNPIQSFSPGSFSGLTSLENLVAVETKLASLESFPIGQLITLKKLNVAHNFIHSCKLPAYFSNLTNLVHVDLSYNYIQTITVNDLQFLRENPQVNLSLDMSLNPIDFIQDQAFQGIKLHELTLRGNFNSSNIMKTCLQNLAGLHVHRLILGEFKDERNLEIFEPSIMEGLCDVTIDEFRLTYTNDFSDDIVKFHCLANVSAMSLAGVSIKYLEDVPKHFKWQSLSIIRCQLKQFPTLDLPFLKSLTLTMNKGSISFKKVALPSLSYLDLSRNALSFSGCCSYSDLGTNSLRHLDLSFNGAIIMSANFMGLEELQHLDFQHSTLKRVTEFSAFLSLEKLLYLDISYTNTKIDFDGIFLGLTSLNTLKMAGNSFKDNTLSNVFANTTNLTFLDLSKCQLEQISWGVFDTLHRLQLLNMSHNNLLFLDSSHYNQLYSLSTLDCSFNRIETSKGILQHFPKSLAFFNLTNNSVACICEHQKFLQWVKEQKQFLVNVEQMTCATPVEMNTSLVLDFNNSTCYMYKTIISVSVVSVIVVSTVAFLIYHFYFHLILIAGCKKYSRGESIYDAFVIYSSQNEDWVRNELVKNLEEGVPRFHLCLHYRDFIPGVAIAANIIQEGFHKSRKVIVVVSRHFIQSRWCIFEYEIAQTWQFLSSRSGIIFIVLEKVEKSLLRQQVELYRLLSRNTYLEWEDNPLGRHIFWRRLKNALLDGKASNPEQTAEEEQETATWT
The data set can be described thus: Antagonist activity at TLR4 in mouse RAW264.7 cells assessed as inhibition of LPS-induced NO production after 24 hrs by Griess assay. It counts as cell-based. A digest of the protocol: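 RAW264.7 or BV-2 cells were seeded at 50,000/well in DMEM + 10% FBS with penicillin/streptomycin and pre-incubated 24 h at 37°C, 5% CO2. Medium was replaced with unsupplemented DMEM. Cells were treated with 40 ng/mL LPS plus graded compound for 24 h. Supernatant nitrite was read by Griess reaction (sulfanilic acid/phosphoric acid, then naphthylethylenediamine, 10 min each) against a nitrite standard.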

Data set [5] concerns the target T1, Toll-like receptor 4. The data set can be described thus: Antagonist activity at TLR4 in human PBMC assessed as inhibition of LPS-induced TNFalpha production at 20 uM after 24 hrs by ELISA relative to control. The data set is classed as cell-based. In short, it runs like this: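 Human PBMC at 1×10^6 cells/well in RPMI 1640 were given compound with or without 10 ng/mL LPS for 24 h at 37°C, 5% CO2. Supernatants were frozen at −80°C, then TNF-α was quantified by sandwich ELISA against a recombinant human standard. Each sample was run in triplicate; three independent experiments, mean ± SD.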

Data set [6] can be described thus: Cytotoxicity against human HEK-Blue cells assessed as decrease in cell viability up to 100 uM after 24 hrs by CCK-8 assay. The data set is classed as cell-based. In short, it runs like this: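 HEK-Blue hTLR4 cells were incubated with 40 ng/mL LPS and compound (0–100 µM) for 24 h. Viability was measured by CCK-8 absorbance at 450 nm.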
On the technique in general: Tetrazolium dyes change colour on reduction, which living cells bring about.

The target of data set [7] is T1, Toll-like receptor 4. The data set can be described thus: Antagonist activity at human TLR4 expressed in HEK blue cell lysates assessed as inhibition of LPS-induced TLR4 protein expression after 24 hrs by Western blot method. In short, it runs like this:
(§1)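 HEK-Blue hTLR4 cells at 1×10^6/well were grown 24 h in DMEM + 10% FBS, then switched to unsupplemented DMEM. Cells were treated with 40 ng/mL LPS and compound (0–20 µM) for 24 h, then lysed on ice. Protein was measured by BCA, run on 10% SDS-PAGE and blotted to PVDF. Blots were probed with anti-TLR4 (overnight, 4°C) with ECL detection; GAPDH served as loading control.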

Data set [8] addresses T1, Toll-like receptor 4. The data set is described as follows: Antagonist activity at human TLR4 expressed in HEK blue cell lysates assessed as inhibition of LPS-induced TLR4 protein expression at 10 uM after 24 hrs by Western blot method relative to control. A digest of the protocol:
as §1

Data set [9] deals with Toll-like receptor 4 (Mus musculus) (UniProt Q9QUK6). The data set can be described thus: Antagonist activity at TLR4 in mouse BV2 cells assessed as inhibition of LPS-induced NO production after 24 hrs by Griess assay. On the technique in general: Nitrite, measured by Griess reagent, commonly stands in for NO production.
Data set [10] relates to HCN2 channel. The data set is described as follows: Inhibition of HCN2 (unknown origin) expressed in COS7 cells assessed as change in half activation potential at 10 uM at -40 mV holding potential by pach clamp electrophysiology assay. Particulars: Homo sapiens.
The test system of data set [11] is HCN4 channel. The data set is described as follows: Inhibition of HCN4 (unknown origin) expressed in COS7 cells assessed as change in half activation potential at 10 uM at -40 mV holding potential by pach clamp electrophysiology assay. As to conditions: Homo sapiens.
Data set [12] concerns HCN2 channel. The data set can be described thus: Inhibition of HCN2 (unknown origin) expressed in COS7 cells assessed as Tdeact time at 10 uM at -40 mV holding potential measured at +50 mV by pach clamp electrophysiology assay (reference value: 66 +/- 4.2 milliseconds). As to conditions: Homo sapiens.
Data set [13] deals with HCN2 channel. The data set can be described thus: Inhibition of HCN2 (unknown origin) expressed in COS7 cells assessed as Tact time at 10 uM at -40 mV holding potential measured at -120 mV by pach clamp electrophysiology assay (reference value: 242.9 +/- 24 milliseconds). Particulars: Homo sapiens.
Data set [14] has as its system HCN4 channel. The data set is described as follows: Inhibition of HCN4 (unknown origin) expressed in COS7 cells assessed as Tdeact time at 10 uM at -40 mV holding potential measured at +50 mV by pach clamp electrophysiology assay (reference value: 92.9 +/- 9.5 milliseconds). Particulars: Homo sapiens.
In data set [15] the test system is HCN4 channel. The data set can be described thus: Inhibition of HCN4 (unknown origin) expressed in COS7 cells assessed as Tact time at 10 uM at -40 mV holding potential measured at -120 mV by pach clamp electrophysiology assay (reference value: 780.9 +/- 59.2 milliseconds). As to conditions: Homo sapiens.

Data on 27 compounds can be found in ChEMBL document CHEMBL4152275, “Discovery of novel small molecule TLR4 inhibitors as potent anti-inflammatory agents” (Eur J Med Chem, 2018).

Usually IC50 stands for the point on the concentration scale where inhibition reaches its midpoint. The term inhibition denotes the relative decrease from the control value, in per cent.

SMILES strings stand for the structures.

T1 sequence (O00206 whole entry): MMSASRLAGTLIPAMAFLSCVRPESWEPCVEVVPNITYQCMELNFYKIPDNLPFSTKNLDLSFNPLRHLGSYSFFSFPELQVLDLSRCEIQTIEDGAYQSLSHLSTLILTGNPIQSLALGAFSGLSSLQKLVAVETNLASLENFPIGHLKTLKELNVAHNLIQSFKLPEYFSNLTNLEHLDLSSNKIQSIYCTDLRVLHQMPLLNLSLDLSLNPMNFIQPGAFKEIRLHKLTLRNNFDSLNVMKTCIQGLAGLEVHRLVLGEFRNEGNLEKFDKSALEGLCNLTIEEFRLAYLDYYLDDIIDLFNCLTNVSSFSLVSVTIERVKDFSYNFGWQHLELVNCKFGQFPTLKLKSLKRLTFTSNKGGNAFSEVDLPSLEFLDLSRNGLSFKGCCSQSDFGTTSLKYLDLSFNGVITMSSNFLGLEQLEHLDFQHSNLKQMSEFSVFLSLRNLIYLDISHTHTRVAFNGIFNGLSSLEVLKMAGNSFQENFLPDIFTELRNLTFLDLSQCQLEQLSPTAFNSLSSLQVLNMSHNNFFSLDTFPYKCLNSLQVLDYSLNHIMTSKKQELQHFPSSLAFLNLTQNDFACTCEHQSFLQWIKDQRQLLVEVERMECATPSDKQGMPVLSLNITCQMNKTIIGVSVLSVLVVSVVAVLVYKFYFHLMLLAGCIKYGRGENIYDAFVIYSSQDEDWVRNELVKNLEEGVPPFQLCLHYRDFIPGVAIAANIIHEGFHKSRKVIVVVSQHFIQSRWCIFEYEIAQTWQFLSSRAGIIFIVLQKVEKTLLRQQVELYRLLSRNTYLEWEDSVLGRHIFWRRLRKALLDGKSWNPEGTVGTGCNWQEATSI

As to `CCOc1ccc(OCCC(O)CN(C)Cc2c(C)nn(Cc3ccccc3C)c2C)cc1` (stereo not given), the 50% inhibitory concentration (IC50) at Toll-like receptor 4 [1] (read-out: IC50) turned out to be 54.6 µM. Consider `OC(CNc1ccc(F)cc1)COc1cccc2[nH]c3ccccc3c12` (stereo not given), for which the half-inhibitory concentration (IC50) result on Toll-like receptor 4 [1] is on record as “Not Active”. Moreover, the Ratio with HCN2 channel [2] turned out to be 1; in the data set on HCN4 channel [3], 0.82.

As to `CCCc1ccc(OCCC(O)CN(C)Cc2c(C)nn(Cc3ccccc3Cl)c2C)cc1` (stereo not given), on Toll-like receptor 4 [1] (read-out: IC50), the IC50 stood at 24.7 µM.

In the case of `Cc1ccc(OCCC(O)CN(C)Cc2c(C)nn(Cc3ccccc3Cl)c2C)cc1` (stereo not given), at Toll-like receptor 4 [1] (read-out: IC50), the half-inhibitory concentration (IC50) amounted to 51.5 µM. Take `CCOc1ccc(OCC(O)CN(C)Cc2c(C)nn(Cc3ccccc3Cl)c2C)cc1` (stereo not given): on Toll-like receptor 4 [1] (read-out: IC50), the IC50 is 34.2 µM. Moreover, the Ratio is 0.73 with HCN2 channel [2] and 0.75 in the data set on HCN4 channel [3]. As for `O=C1c2ccccc2C(=O)c2cc(NCC(O)COc3cccc4[nH]c5ccccc5c34)ccc21` (stereo not given), the IC50 result at Toll-like receptor 4 [1] is recorded as “Not Active”.

With `Cc1nn(Cc2ccccc2Cl)c(C)c1CN(C)CC(O)CCOc1cccc2[nH]c3ccccc3c12` (stereo not given), the concentration for half-maximal inhibition (IC50) at Toll-like receptor 4 [1] (read-out: IC50) is 15.1 µM. Same read-out and setting: for `Cc1nn(Cc2ccccc2Cl)c(C)c1CN(C)CC(O)CCOc1ccc(F)cc1` (stereo not given) the value was 55.4 µM. Turning to `CCOc1ccc(OCCC(O)CN(C)Cc2c(C)nn(Cc3ccccc3Cl)c2C)cc1` (stereo not given), the IC50 entry on Toll-like receptor 4 [1] is reported as “Not Active”.

For the compound `C/N=C/c1cn(CC(O)COc2cccc3[nH]c4ccccc4c23)cn1` (stereo not given), the IC50 result on Toll-like receptor 4 [1] is reported as “Not Active”.

`COc1ccccc1OCCNCC(O)COc1cccc2[nH]c3ccccc3c12` (stereo not given) [CARVEDILOL]: the IC50 at Toll-like receptor 4 [1] (read-out: IC50) is 33.2 µM. On the same count and under the same terms, in the case of `OC(CNc1ccc2ccccc2c1)COc1cccc2[nH]c3ccccc3c12` (stereo not given) it was 28.5 µM. In the case of `CCOc1ccc(OCCC(O)CN(C)Cc2c(C)nn(Cc3ccccc3F)c2C)cc1` (stereo not given), on Toll-like receptor 4 [1], the IC50 result was “Not Active”. Consider `Cc1nn(Cc2ccccc2)c(C)c1CN(C)CC(O)COc1cccc2[nH]c3ccccc3c12` (stereo not given), for which the IC50 at Toll-like receptor 4 [1] (read-out: IC50) worked out at 31.5 µM.

For `O=C(c1ccccc1)c1cc(Cl)ccc1NCC(O)COc1cccc2[nH]c3ccccc3c12` (stereo not given), the IC50 on Toll-like receptor 4 [1] (read-out: IC50) was 21.1 µM. With `CCOc1ccc(OCCC(O)CNCCOc2ccccc2OC)cc1` (stereo not given), on Toll-like receptor 4 [1], the IC50 entry is recorded as “Not Active”. `OC(CNc1ccc(-c2ccccc2)cc1)COc1cccc2[nH]c3ccccc3c12` (stereo not given): the IC50 at Toll-like receptor 4 [1] (read-out: IC50) is 21.7 µM. Still for that read-out and setting: in the case of `CCOc1ccc(OCCC(O)CN(C)Cc2c(C)nn(Cc3ccc(Cl)cc3)c2C)cc1` (stereo not given) it was 25.9 µM; in that of `Cc1nn(Cc2ccccc2Cl)c(C)c1CN(C)CC(O)CCOc1ccc(C(C)(C)C)cc1` (stereo not given), 16.7 µM; in that of `CCc1ccc(OCCC(O)CN(C)Cc2c(C)nn(Cc3ccccc3Cl)c2C)cc1` (stereo not given), 26 µM. Turning to `Cc1nn(Cc2ccccc2Cl)c(C)c1CN(C)CC(O)COc1cccc2[nH]c3ccccc3c12` (stereo not given), the IC50 at Toll-like receptor 4 [1] (read-out: IC50) came out at 12.4 µM. For the same compound, the inhibition entry was “Dose-dependent effect” in data set [4]; 80% on Toll-like receptor 4 [5]; “Dose-dependent effect” at Toll-like receptor 4 [7]; above 90% on Toll-like receptor 4 [8]; “Dose-dependent effect” in data set [9]. For the same compound, the Activity result in [6] is “Non-Toxic”. For the same compound, the V1/2 is -21.4 mV with HCN2 channel [10] and -28.8 mV in the data set with HCN4 channel [11]. Besides, the Ratio in the data set with HCN2 channel [2] was found to be 0.7; with HCN4 channel [3], 0.5. Moreover, the TIME in the data set on HCN2 channel [12] was determined as 1.47e-05 h; with HCN2 channel [13], 0.000248 h; with HCN4 channel [14], 2.22e-05 h; in the data set with HCN4 channel [15] it was 0.000597 h. Regarding `Cc1nn(Cc2ccc(Cl)cc2)c(C)c1CN(C)CC(O)COc1cccc2[nH]c3ccccc3c12` (stereo not given), the IC50 at Toll-like receptor 4 [1] (read-out: IC50) came out at 13.6 µM. The same measure, in the same setting: in the case of `Cc1nn(Cc2ccccc2F)c(C)c1CN(C)CC(O)COc1cccc2[nH]c3ccccc3c12` (stereo not given) it was 34.6 µM. Turning to `CCOc1ccc(OCC(O)CNCCOc2ccccc2OC)cc1` (stereo not given), the IC50 result at Toll-like receptor 4 [1] is on record as “Not Active”. Consider `COc1ccccc1OCCNCC(O)CCOc1cccc2[nH]c3ccccc3c12` (stereo not given), for which, at Toll-like receptor 4 [1] (read-out: IC50), the IC50 was 32.5 µM.

Turning to `Cc1nn(Cc2ccccc2Cl)cc1CN(C)CC(O)COc1cccc2[nH]c3ccccc3c12` (stereo not given), at Toll-like receptor 4 [1], the IC50 result is on record as “Not Active”. Regarding `OC(CNc1ccc2c(c1)-c1ccccc1C2)COc1cccc2[nH]c3ccccc3c12` (stereo not given), the half-maximal inhibitory concentration (IC50) on Toll-like receptor 4 [1] (read-out: IC50) turned out to be 12.4 µM.
